In ChEMBL document CHEMBL1143012, “Synthesis and pharmacological in vitro and in vivo evaluations of novel triazole derivatives as ligands of the ghrelin receptor. 1” (J Med Chem, 2007) one finds IC50, Activity and EC50 data, which are given here for 44 compounds.

Each structure is given as a SMILES string. A value given as a limit tells only on which side of the number the result lay.

Assay [1] deals with T1, Growth hormone secretagogue receptor type 1 (Homo sapiens, UniProt Q92847). Nature of the assay: Displacement of [125I-His9]ghrelin from human GHS1a receptor expressed in LLC PK1 cells. Type of assay: cell-based. The method in brief:
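Membranes from LLC PK-1 cells transiently electroporated with hGHS-R1a (harvested about 48 h), 10 µg protein, incubated 60 min at 25 °C with 60 pM 125I-His9-ghrelin in Tris pH 7.3/MgCl2/EDTA/bacitracin buffer. Filtered, washed, gamma counted; nonspecific binding with 10 µM ghrelin. Triplicates, at least three experiments.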
A general note: Loss of bound radioactivity is the signal in a displacement assay; it reports binding, not function.

For assay [2], the target named is T1, Growth hormone secretagogue receptor type 1. Nature of the assay: Activity at human GHS1a receptor expressed in CHO cells assessed as intracellular calcium mobilization relative to 0.1 uM ghrelin. Type of assay: functional, cell-based. A general note: Calcium assays in cells follow changes in intracellular calcium, usually with a dye or a luminescent sensor.

Assay [3] has the same target. Nature of the assay: Agonist activity at human GHS1a receptor expressed in CHO cells assessed as induction of intracellular calcium mobilization. It counts as functional, cell-based. In outline:
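CHO cells transiently expressing hGHS-R1a via electroporation, Fluo-4AM loaded (1 µM, 1 h, 37 °C), calcium fluorescence read 60 s at ex 485/em 525 nm. EC50 from agonist dose-response curves, response as percentage of maximal signal from 10 µM ghrelin; triplicates, means of at least three experiments.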

T1 sequence (Q92847 whole entry): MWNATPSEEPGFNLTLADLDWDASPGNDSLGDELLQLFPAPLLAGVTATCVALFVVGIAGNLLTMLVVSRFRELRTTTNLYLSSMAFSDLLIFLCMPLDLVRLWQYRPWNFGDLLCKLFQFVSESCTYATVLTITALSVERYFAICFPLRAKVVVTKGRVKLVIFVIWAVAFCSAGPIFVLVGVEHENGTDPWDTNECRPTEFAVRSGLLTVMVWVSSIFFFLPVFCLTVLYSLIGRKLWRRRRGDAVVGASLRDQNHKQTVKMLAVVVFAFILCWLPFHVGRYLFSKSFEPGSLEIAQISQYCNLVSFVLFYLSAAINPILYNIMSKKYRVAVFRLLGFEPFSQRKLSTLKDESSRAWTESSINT

For orientation: IC50 means the concentration that inhibits the measured activity by half. High values mean lower potency, low ones higher potency. The compound `CC(C)(N)C(=O)N[C@H](Cc1c[nH]c2ccccc12)c1nnc(CCCc2c[nH]c3ccccc23)n1Cc1cccc2ccccc12` had a concentration for half-maximal inhibition (IC50) in assay [1] of 140 nM. For the same compound, the Activity in assay [2] was 62%; in assay [3] (filed as partial agonist), “Partial agonist”.

Take `Cc1ccc(Cn2c(Cc3ccccc3)nnc2[C@@H](Cc2c[nH]c3ccccc23)NC(=O)C(C)(C)N)cc1`: the 50% inhibitory concentration (IC50) in assay [1] was found to be 840 nM. The results for the Activity in assay [2] and in assay [3] (filed as partial agonist) were 28% and “Partial agonist”, respectively.

As for `CCCCCCn1c(CCc2c[nH]c3ccccc23)nnc1[C@@H](Cc1c[nH]c2ccccc12)NC(=O)C(C)(C)N`, the IC50 in assay [1] came out at 195 nM. Further, the Activity is 62% in assay [2] and “Partial agonist” in assay [3] (filed as partial agonist).

Turning to `CC(C)(N)C(=O)N[C@H](Cc1c[nH]c2ccccc12)c1nnc(CCc2ccccc2)n1CCc1ccccc1`, the half-maximal inhibitory concentration (IC50) in assay [1] worked out at 310 nM. Besides, the Activity is 63% in assay [2] and “Partial agonist” in assay [3] (filed as partial agonist).

Turning to `CCCCCCn1c(CCCc2c[nH]c3ccccc23)nnc1[C@@H](Cc1c[nH]c2ccccc12)NC(=O)C(C)(C)N`, the Activity is 32% in assay [2] and “Partial agonist” in assay [3] (filed as partial agonist).

The compound `COc1ccc(Cn2c(CCCc3c[nH]c4ccccc34)nnc2[C@@H](Cc2c[nH]c3ccccc23)NC(=O)C(C)(C)N)c(OC)c1` displayed an IC50 in assay [1] of 750 nM. Moreover, the results for the Activity in assay [2] and in assay [3] (filed as partial agonist) were 27% and “Partial agonist”, respectively.

Usually EC50 stands for the concentration giving half of the maximal effect. Turning to `COc1cccc(Cn2c(CCc3c[nH]c4ccccc34)nnc2[C@@H](Cc2c[nH]c3ccccc23)NC(=O)C(C)(C)N)c1`, in assay [2], the Activity amounted to 63%. The EC50 in assay [3] was 4 nM.

Turning to `CC(C)(N)C(=O)N[C@H](Cc1c[nH]c2ccccc12)c1nnc(CCc2c[nH]c3ccccc23)n1Cc1cccc2ccccc12`, the Activity is 54% in assay [2] and “Partial agonist” in assay [3] (filed as partial agonist).

For the compound `CC(C)(N)C(=O)N[C@H](Cc1c[nH]c2ccccc12)c1nnc(CCc2c[nH]c3ccccc23)n1-c1ccccc1`, the Activity in assay [2] is 91%. Also, the EC50 in assay [3] came to 41 nM.

Consider `CC(C)(N)C(=O)N[C@H](Cc1c[nH]c2ccccc12)c1nnc(CCc2ccccc2)n1Cc1cccc2ccccc12`, for which the IC50 in assay [1] worked out at 130 nM. In addition, the figures for the Activity in assay [2] and in assay [3] (filed as partial agonist) were 40% and “Partial agonist”, respectively.

As for `COc1ccc(Cn2c(Cc3c[nH]c4ccccc34)nnc2[C@@H](Cc2c[nH]c3ccccc23)NC(=O)C(C)(C)N)c(OC)c1`, in assay [1], the IC50 stood at 1000 nM.

As for `COc1cccc(Cn2c(CCCc3c[nH]c4ccccc34)nnc2[C@@H](Cc2c[nH]c3ccccc23)NC(=O)C(C)(C)N)c1`, the IC50 in assay [1] stood at 22 nM. Also, the Activity in assay [2] is 66%. Besides, in assay [3], the 50% effective concentration (EC50) was 18 nM.

For the compound `COc1cccc(Cn2c(Cc3ccccc3)nnc2[C@@H](Cc2c[nH]c3ccccc23)NC(=O)C(C)(C)N)c1`, the Activity in assay [2] was 50%; in assay [3] (filed as partial agonist), “Partial agonist”.

In the case of `CC(C)(N)C(=O)N[C@H](Cc1c[nH]c2ccccc12)c1nnc(Cc2ccccc2)n1CCc1ccccc1`, the half-inhibitory concentration (IC50) in assay [1] is more than 1000 nM. Also, the Activity in assay [2] is 85%; in assay [3] (filed as partial agonist), “Partial agonist”.

As for `CC(C)(N)C(=O)N[C@H](Cc1c[nH]c2ccccc12)c1nnc(Cc2ccccc2)n1Cc1ccccc1`, the IC50 in assay [1] stood at 500 nM. The Activity in assay [2] was 44%; in assay [3] (filed as partial agonist), “Partial agonist”.

In assay [1], `CC(C)(N)C(=O)N[C@H](Cc1c[nH]c2ccccc12)c1nnc(CCc2c[nH]c3ccccc23)n1Cc1ccc(Br)cc1` gave an IC50 of 100 nM. The Activity in assay [2] was 27%; in assay [3] (filed as partial agonist) it was “Partial agonist”.

`Cn1c(Cc2c[nH]c3ccccc23)nnc1[C@@H](Cc1c[nH]c2ccccc12)NC(=O)C(C)(C)N` displayed an IC50 in assay [1] of 1700 nM.

As for `CC(C)(N)C(=O)N[C@H](Cc1c[nH]c2ccccc12)c1nnc(CCc2c[nH]c3ccccc23)n1Cc1ccc(F)cc1`, the Activity in assay [2] is 59%. The 50% effective concentration (EC50) in assay [3] amounted to 210 nM.

Consider `CC(C)(N)C(=O)N[C@H](Cc1c[nH]c2ccccc12)c1nnc(Cc2c[nH]c3ccccc23)[nH]1`, for which the 50% inhibitory concentration (IC50) in assay [1] worked out at 2200 nM.

In the case of `CC(C)(N)C(=O)N[C@H](Cc1c[nH]c2ccccc12)c1nnc(CCc2ccccc2)n1Cc1ccccn1`, the IC50 in assay [1] was more than 1000 nM. Moreover, the values for the Activity in assay [2] and in assay [3] (filed as partial agonist) were 59% and “Partial agonist”, respectively.

For `CC(C)(N)C(=O)N[C@H](Cc1c[nH]c2ccccc12)c1nncn1CCc1c[nH]c2ccccc12`, in assay [1], the IC50 turned out to be 850 nM.

For the compound `CC(C)(N)C(=O)N[C@H](Cc1c[nH]c2ccccc12)c1nnc(Cc2ccccc2)n1Cc1ccc(F)cc1`, the values for the Activity in assay [2] and in assay [3] (filed as partial agonist) were 60% and “Partial agonist”, respectively.

Consider `CC(C)(N)C(=O)N[C@H](Cc1c[nH]c2ccccc12)c1nnc(Cc2ccccc2)n1Cc1cccc2ccccc12`, for which the Activity in assay [2] was 78%; in assay [3] (filed as partial agonist), “Partial agonist”.

In turn, `CC(C)(N)C(=O)N[C@H](Cc1c[nH]c2ccccc12)c1nnc(Cc2ccccc2)n1Cc1ccccn1` showed a 50% inhibitory concentration (IC50) in assay [1] of more than 1000 nM. Besides, the Activity in assay [2] is 78%; in assay [3] (filed as partial agonist), “Partial agonist”.

Compound `CC(C)(N)C(=O)N[C@H](Cc1c[nH]c2ccccc12)c1nnc(CCc2ccccc2)n1Cc1ccco1` showed an IC50 in assay [1] of 420 nM. For the same compound, the Activity in assay [2] is 97%. The EC50 in assay [3] is 23 nM.

In assay [1], `COc1ccc(CCn2c(CCc3ccccc3)nnc2[C@@H](Cc2c[nH]c3ccccc23)NC(=O)C(C)(C)N)cc1` displayed a half-maximal inhibitory concentration (IC50) of 550 nM. Moreover, the values for the Activity in assay [2] and in assay [3] (filed as partial agonist) were 82% and “Partial agonist”, respectively.

Turning to `CCCCCCn1c(Cc2ccccc2)nnc1[C@@H](Cc1c[nH]c2ccccc12)NC(=O)C(C)(C)N`, the half-maximal inhibitory concentration (IC50) in assay [1] was determined as 470 nM. Further, the Activity in assay [2] was 67%; in assay [3] (filed as partial agonist), “Partial agonist”.

`CC(C)(N)C(=O)N[C@H](Cc1c[nH]c2ccccc12)c1nnc(Cc2ccccc2)n1CCc1c[nH]c2ccccc12` registered an IC50 in assay [1] of 700 nM. Further, the figures for the Activity in assay [2] and in assay [3] (filed as agonist) were 95% and “Agonist”, respectively.

On to `COc1cc(Cn2c(Cc3ccccc3)nnc2[C@@H](Cc2c[nH]c3ccccc23)NC(=O)C(C)(C)N)cc(OC)c1`, for which the IC50 in assay [1] came out at 110 nM. The results for the Activity in assay [2] and in assay [3] (filed as partial agonist) were 29% and “Partial agonist”, respectively.

For `CC(C)(N)C(=O)N[C@H](Cc1c[nH]c2ccccc12)c1nnc(Cc2ccccc2)n1Cc1ccc(Br)cc1`, the 50% inhibitory concentration (IC50) in assay [1] worked out at 440 nM. For the same compound, the figures for the Activity in assay [2] and in assay [3] (filed as partial agonist) were 16% and “Partial agonist”, respectively.

The compound `CC(C)(N)C(=O)N[C@H](Cc1c[nH]c2ccccc12)c1nnc(CCc2c[nH]c3ccccc23)n1CC(c1ccccc1)c1ccccc1` yielded an IC50 in assay [1] of 640 nM. For the same compound, the Activity is 62% in assay [2] and “Partial agonist” in assay [3] (filed as partial agonist).

For `CC(C)(N)C(=O)N[C@H](Cc1c[nH]c2ccccc12)c1nnc(Cc2ccccc2)n1Cc1ccc(Cl)c(Cl)c1`, the half-maximal inhibitory concentration (IC50) in assay [1] is 520 nM. Moreover, the values for the Activity in assay [2] and in assay [3] (filed as partial agonist) were 64% and “Partial agonist”, respectively.

The compound `COc1cc(Cn2c(CCc3c[nH]c4ccccc34)nnc2[C@@H](Cc2c[nH]c3ccccc23)NC(=O)C(C)(C)N)cc(OC)c1` had an IC50 in assay [1] of 150 nM. The results for the Activity in assay [2] and in assay [3] (filed as partial agonist) were 22% and “Partial agonist”, respectively.

`CCc1ccc(Cn2c(CCc3ccccc3)nnc2[C@@H](Cc2c[nH]c3ccccc23)NC(=O)C(C)(C)N)cc1`: the Activity in assay [2] amounted to 26%. Besides, the EC50 in assay [3] came to 11 nM.

In turn, `CC(C)(N)C(=O)N[C@H](Cc1c[nH]c2ccccc12)c1nnc(CCc2c[nH]c3ccccc23)n1CCc1ccccc1` gave an IC50 in assay [1] of 80 nM. Moreover, the Activity in assay [2] was 25%; in assay [3] (filed as partial agonist), “Partial agonist”.

As for `Cn1c(CCc2c[nH]c3ccccc23)nnc1[C@@H](Cc1c[nH]c2ccccc12)NC(=O)C(C)(C)N`, the IC50 in assay [1] was found to be 580 nM.

In assay [1], `CC(C)(N)C(=O)N[C@H](Cc1c[nH]c2ccccc12)c1nnc(CCc2ccccc2)n1Cc1cccs1` showed an IC50 of 570 nM. The Activity was 91% in assay [2] and “Agonist” in assay [3] (filed as agonist).

In turn, `Cc1ccc(Cn2c(CCc3ccccc3)nnc2[C@@H](Cc2c[nH]c3ccccc23)NC(=O)C(C)(C)N)cc1` gave an IC50 in assay [1] of 140 nM. The Activity in assay [2] was 19%; in assay [3] (filed as partial agonist), “Partial agonist”.

Compound `CC(C)(N)C(=O)N[C@H](Cc1c[nH]c2ccccc12)c1nnc(Cc2ccccc2)n1CC(c1ccccc1)c1ccccc1` gave an IC50 in assay [1] of more than 1000 nM. Also, the Activity was 60% in assay [2] and “Partial agonist” in assay [3] (filed as partial agonist).

In assay [1], `CC(C)(N)C(=O)N[C@H](Cc1c[nH]c2ccccc12)c1nnc(CCc2ccccc2)n1Cc1ccc(Cl)c(Cl)c1` returned a concentration for half-maximal inhibition (IC50) of 640 nM. Moreover, the Activity is 53% in assay [2] and “Partial agonist” in assay [3] (filed as partial agonist).

Turning to `CC(C)(N)C(=O)N[C@H](Cc1c[nH]c2ccccc12)c1nnc(Cc2c[nH]c3ccccc23)n1CCc1ccccc1`, the half-inhibitory concentration (IC50) in assay [1] was determined as 300 nM. Further, the Activity is 88% in assay [2] and “Partial agonist” in assay [3] (filed as partial agonist).

Turning to `CC(C)(N)C(=O)N[C@H](Cc1c[nH]c2ccccc12)c1nnc(CCCc2c[nH]c3ccccc23)n1Cc1ccc(Br)cc1`, the Activity in assay [2] was 25%; in assay [3] (filed as partial agonist), “Partial agonist”.

Regarding `CC(C)(N)C(=O)N[C@H](Cc1c[nH]c2ccccc12)c1nnc(CCc2ccccc2)n1Cc1ccc([N+](=O)[O-])cc1`, in assay [1], the IC50 is more than 1000 nM. For the same compound, the Activity in assay [2] worked out at 10%.

The compound `CC(C)(N)C(=O)N[C@H](Cc1c[nH]c2ccccc12)c1nnc(CCc2ccccc2)n1Cc1ccc(F)cc1` showed an IC50 in assay [1] of 400 nM. The values for the Activity in assay [2] and in assay [3] (filed as partial agonist) were 20% and “Partial agonist”, respectively.
